Measurements reported in ChEMBL document CHEMBL1156827, “Benzimidazole derivatives as new serotonin 5-HT6 receptor antagonists. Molecular mechanisms of receptor inactivation” (J Med Chem, 2010).
Calls of active or inactive are those of the source. No cut-off for these calls is given here.

Experiments:
[1] = Antagonist activity at mouse 5HT6 receptor N6.55A mutant expressed in COS7 cells assessed as inhibition of serotonin-induced cAMP accumulation by HTRF assay; format: functional, cell-based; details: cos-7
Method in brief: (§1)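 COS-7 cells were transfected with wild-type or mutant receptor cDNA and seeded at 100000 cells/well. At 24 h post-transfection, cells were stimulated for 10 min at 37 °C with eight concentrations of test ligand plus 100 μM 5-HT. cAMP was read by HTRF. […] Three independent experiments in triplicate, mean ± SEM.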

[2] = target: 5-hydroxytryptamine receptor 6 (Mus musculus, UniProt Q9R1C8, F287A); experiment: Antagonist activity at mouse 5HT6 receptor F6.52A mutant expressed in COS7 cells assessed as inhibition of serotonin-induced cAMP accumulation by HTRF assay; format: functional, cell-based, COS-7; method in brief: as §1
[3] = target: 5-hydroxytryptamine receptor 6 (Mus musculus, UniProt Q9R1C8); experiment: Antagonist activity at mouse wild type 5HT6 receptor expressed in COS7 cells assessed as inhibition of serotonin-induced cAMP accumulation by HTRF assay; format: functional, cell-based, COS-7
Method in brief: (§2)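 COS-7 cells were transfected with wild-type or mutant receptor cDNA and seeded at 100000 cells/well. At 24 h post-transfection, cells were stimulated for 10 min at 37 °C with eight concentrations of test ligand plus 100 μM 5-HT. cAMP was read by HTRF. Three independent experiments in triplicate, mean ± SEM.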

[4] = target: 5-hydroxytryptamine receptor 6 (Mus musculus, UniProt Q9R1C8, W283A); experiment: Antagonist activity at mouse 5HT6 receptor W6.48A mutant expressed in COS7 cells assessed as inhibition of serotonin-induced cAMP accumulation by HTRF assay; format: functional, cell-based, COS-7; method in brief: as §1
[5] = target: 5-hydroxytryptamine receptor 6 (Mus musculus, UniProt Q9R1C8, C110A); experiment: Antagonist activity at mouse 5HT6 receptor C3.36A mutant expressed in COS7 cells assessed as inhibition of serotonin-induced cAMP accumulation by HTRF assay; format: functional, cell-based, COS-7; method in brief: as §2
[6] = target: 5-hydroxytryptamine receptor 7 (Homo sapiens, UniProt P34969); experiment: Displacement of [3H]LSD from human 5HT7 receptor expressed in HEK293 cells by liquid scintillation counting; format: cell-based
Method in brief: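 Purchased HEK-293 membranes expressing h5-HT7R were incubated with 3 nM [³H]LSD for 120 min at 27 °C. Buffer: 50 mM Tris-HCl, 10 mM MgSO4, 0.5 mM EDTA, pH 7.4. Nonspecific binding was defined with 25 μM clozapine. Samples were filtered onto 0.3% PEI-soaked filters, washed with ice-cold Tris, and counted by scintillation. Ki was derived from IC50 by Cheng-Prusoff.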

[7] = target: T1, 5-hydroxytryptamine receptor 6 (Homo sapiens, UniProt P50406); experiment: Antagonist activity at human 5HT6 receptor expressed in COS7 cells assessed as inhibition of serotonin-induced cAMP accumulation by HTRF assay; format: functional, cell-based, COS-7; method in brief: as §2
[8] = target: T1, 5-hydroxytryptamine receptor 6; experiment: Agonist activity at human 5HT6 receptor expressed in COS7 cells assessed as stimulation of cAMP accumulation by HTRF assay; format: functional, cell-based; details: COS-7
Method in brief: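 COS-7 cells transfected with human 5-HT6R cDNA, seeded 100000 cells/well, stimulated 24 h post-transfection for 10 min at 37 °C with each tested compound without 5-HT (agonist mode). cAMP quantified by HTRF; activity expressed as percentage of maximal effect obtained with serotonin alone. Three independent experiments in triplicate.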

[9] = target: T1, 5-hydroxytryptamine receptor 6; experiment: Displacement of [3H]LSD from human 5HT6 receptor expressed in HEK293 cells by liquid scintillation counting; format: cell-based
Method in brief: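 Buffer: 50 mM Tris-HCl, 10 mM MgCl2, 0.5 mM EDTA, pH 7.4. Nonspecific binding was defined with 500 μM serotonin. Samples were filtered onto 0.5% PEI-soaked filters, washed with ice-cold Tris, and counted by scintillation. Screening was at 10^-6 M; six-point curves were run if displacement exceeded 50%. Ki by Cheng-Prusoff, 2-4 experiments.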

T1 sequence (P50406 whole entry): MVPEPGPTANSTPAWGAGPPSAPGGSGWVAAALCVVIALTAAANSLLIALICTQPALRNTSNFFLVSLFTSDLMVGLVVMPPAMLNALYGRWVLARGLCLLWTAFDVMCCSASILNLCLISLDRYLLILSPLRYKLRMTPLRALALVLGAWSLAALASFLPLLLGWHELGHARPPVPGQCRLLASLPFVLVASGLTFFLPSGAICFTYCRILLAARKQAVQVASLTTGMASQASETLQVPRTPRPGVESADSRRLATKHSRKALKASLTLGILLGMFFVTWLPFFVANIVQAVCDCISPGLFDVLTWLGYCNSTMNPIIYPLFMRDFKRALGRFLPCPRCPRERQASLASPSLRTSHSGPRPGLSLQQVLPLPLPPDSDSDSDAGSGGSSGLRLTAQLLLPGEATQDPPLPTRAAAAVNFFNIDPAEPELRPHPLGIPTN
Sequence of 5-hydroxytryptamine receptor 7 (P34969 whole entry): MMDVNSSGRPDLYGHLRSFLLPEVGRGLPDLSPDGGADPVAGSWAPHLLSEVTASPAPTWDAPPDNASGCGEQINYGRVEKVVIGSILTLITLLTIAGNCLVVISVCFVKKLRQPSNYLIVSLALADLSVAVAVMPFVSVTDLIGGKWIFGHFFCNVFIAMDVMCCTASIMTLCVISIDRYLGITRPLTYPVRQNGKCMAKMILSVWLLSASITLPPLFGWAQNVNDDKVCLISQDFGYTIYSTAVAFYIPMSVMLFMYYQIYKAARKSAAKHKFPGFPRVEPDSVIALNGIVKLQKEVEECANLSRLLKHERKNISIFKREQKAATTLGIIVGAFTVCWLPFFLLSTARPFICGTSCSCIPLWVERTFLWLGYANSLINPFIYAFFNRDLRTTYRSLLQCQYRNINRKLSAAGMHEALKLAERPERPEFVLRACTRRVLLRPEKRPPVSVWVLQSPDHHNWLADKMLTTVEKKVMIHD
Sequence of 5-hydroxytryptamine receptor 6 (Mus musculus, UniProt Q9R1C8, W283A) (Q9R1C8 whole entry W283A): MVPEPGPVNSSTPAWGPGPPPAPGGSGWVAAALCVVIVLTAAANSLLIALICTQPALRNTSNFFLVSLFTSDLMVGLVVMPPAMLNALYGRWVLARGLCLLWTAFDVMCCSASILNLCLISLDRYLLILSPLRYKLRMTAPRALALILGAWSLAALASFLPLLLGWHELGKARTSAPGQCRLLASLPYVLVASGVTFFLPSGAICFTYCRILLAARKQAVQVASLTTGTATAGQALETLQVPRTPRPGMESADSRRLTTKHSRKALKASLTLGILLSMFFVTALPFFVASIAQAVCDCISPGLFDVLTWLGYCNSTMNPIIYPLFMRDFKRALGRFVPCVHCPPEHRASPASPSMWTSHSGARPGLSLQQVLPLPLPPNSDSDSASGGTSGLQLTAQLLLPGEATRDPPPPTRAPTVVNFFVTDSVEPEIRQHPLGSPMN
Sequence of 5-hydroxytryptamine receptor 6 (Mus musculus, UniProt Q9R1C8) (Q9R1C8 whole entry): as the sequence (Q9R1C8 whole entry W283A) above, with A283W counted along it
Sequence of 5-hydroxytryptamine receptor 6 (Mus musculus, UniProt Q9R1C8, F287A) (Q9R1C8 whole entry F287A): as the sequence (Q9R1C8 whole entry W283A) above, with A283W, F287A counted along it
Sequence of 5-hydroxytryptamine receptor 6 (Mus musculus, UniProt Q9R1C8, C110A) (Q9R1C8 whole entry C110A): as the sequence (Q9R1C8 whole entry W283A) above, with C110A, A283W counted along it

| Ki [6] | Ki [9] | SMILES | also measured |
| --- | --- | --- | --- |
| – | – | COc1ccc(NS(=O)(=O)c2ccc(I)cc2)cc1N1CCN(C)CC1 | Ki [1]: 27 nM; Ki [2]: 114 nM; Ki [3]: 0.75 nM; Ki [4]: 0.32 nM; Ki [5]: 54 nM |
| > 500 nM | 36.2 nM | CN1CCN(c2cccc3[nH]c(Cc4cccc5ccccc45)nc23)CC1 | Ki [7]: 27 nM; Activity [8]: inactive |
| > 500 nM | > 1000 nM | O=C(c1ccc2ccccc2c1)c1nc2cc(N3CCNCC3)ccc2[nH]1 | – |
| > 500 nM | 13 nM | O=C(c1nc2c(N3CCNCC3)cccc2[nH]1)c1cccc2ccccc12 | Ki [7]: 15 nM; Activity [8]: inactive |
| > 500 nM | > 1000 nM | c1ccc2cc(Cc3nc4ccc(N5CCNCC5)cc4[nH]3)ccc2c1 | – |
| > 500 nM | > 1000 nM | CN1CCN(c2cccc3[nH]c(C(=O)c4ccc5ccccc5c4)nc23)CC1 | – |
| > 500 nM | > 1000 nM | CN1CCN(c2ccc3[nH]c(C(=O)c4ccc5ccccc5c4)nc3c2)CC1 | – |
| > 500 nM | – | CN1CCN(c2cccc3[nH]c(C(=O)c4cccc5ccccc45)nc23)CC1 | – |
| > 500 nM | > 1000 nM | c1ccc2c(Cc3nc4ccc(N5CCNCC5)cc4[nH]3)cccc2c1 | – |
| > 500 nM | > 1000 nM | CN1CCN(c2ccc3[nH]c(Cc4cccc5ccccc45)nc3c2)CC1 | – |
| > 500 nM | > 1000 nM | CN1CCN(c2ccc3[nH]c(C(=O)c4cccc5ccccc45)nc3c2)CC1 | – |
| > 500 nM | 16 nM | c1ccc2c(Cc3nc4c(N5CCNCC5)cccc4[nH]3)cccc2c1 | Ki [7]: 16 nM; Activity [8]: inactive |
| > 500 nM | > 1000 nM | CN1CCN(c2ccc3[nH]c(Cc4ccc5ccccc5c4)nc3c2)CC1 | – |

| SMILES | Ki [6] | Ki [9] | also measured |
| --- | --- | --- | --- |
| O=C(c1ccccc1)c1nc2c(N3CCNCC3)cccc2[nH]1 | > 500 nM | > 1000 nM | – |
| CN1CCN(c2cccc3[nH]c(C(=O)c4ccccc4)nc23)CC1 | > 500 nM | > 1000 nM | – |
| c1ccc(Cc2nc3cc(N4CCNCC4)ccc3[nH]2)cc1 | > 500 nM | > 1000 nM | – |
| c1ccc(Cc2nc3c(N4CCNCC4)cccc3[nH]2)cc1 | > 500 nM | 58 nM | Ki [7]: 31 nM; Activity [8]: inactive |
| CN1CCN(c2ccc3[nH]c(Cc4ccccc4)nc3c2)CC1 | > 500 nM | > 1000 nM | – |
| CN1CCN(c2cccc3[nH]c(Cc4ccccc4)nc23)CC1 | > 500 nM | 66.8 nM | Ki [7]: 16 nM; Activity [8]: inactive |
| CN1CCN(c2cccc3[nH]cnc23)CC1 | – | > 1000 nM | – |
| CN1CCN(c2ccc3[nH]c(C(=O)c4ccccc4)nc3c2)CC1 | > 500 nM | > 1000 nM | – |
